Hits are enriched below; roughly 4% of the tested compounds scored in any of these assays.
FAS-TE inh: FAS thioesterase (human) inhibition. P49327. recombinant FAS-TE, OMFH fluorogenic substrate, fluorescence endpoint. inhibition, % at 15 µM. 0.67% of 360,000 active;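 active = compounds whose normalised, plate-corrected inhibition of enzyme fluorescence in the single-dose primary screen is 50% or more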;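 also: 0% = DMSO with enzyme and 100% = substrate without enzyme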
NR3A LBD binder: NR3A (human) ligand-binding domain modulation; 2.5% of 340,000 active; NR3A LBD differential scanning fluorimetry, Tm shift; 0% = protein alone, 100% = glycine-bound protein; AID 1259313; Tm shift relative to glycine control, % at 25 µM;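 active = melting temperature shift of at least 10% of the positive control shift, at one fixed dose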
H9c2 protect: modulators protecting cardiomyocytes from myocardial damage; 0.63% of 360,000 active; H9c2 cardiomyocytes, H2O2 injury protection, ATPLite, 2 h; protection from H2O2 cell death, % at 20 µM;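 active = compounds giving at least 50% protection of heart cells from peroxide-induced death in the single-dose screen, raw or plate-pattern-corrected value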;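 also: 0% = DMSO wells with peroxide and 100% = DMSO wells without peroxide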
hiPSC survival: enhancers of human iPSC single-cell survival | hiPSC single-cell survival, ATPlite luminescence; 100% = ROCK inhibitor wells, 0% = DMSO | survival enhancement, % at 20 µM | 0.044% of 360,000 active | AID 602274; in the data active = survival enhancement above about 18%;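 also: cells exposed to compounds for 16 hours before the ATP read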
SENP1 FRET inh: inhibitors of human SENP1 SUMO protease catalytic domain. Q9P0U3. recombinant SENP1 catalytic domain, CyPet-SUMO1-YPet FRET cleavage. inhibition, % at 10 µM. 0.21% of 360,000 active;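 active = inhibition at least 30% at 10 µM, raw YFP signal under a set limit, fluorescence ratio 0.5 to 1.5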;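 also: 0% = enzyme with DMSO and 100% = no enzyme wells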
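Test system: human SENP1 catalytic domain; medium: Tris pH 8 buffer plus EDTA, NaCl, BME, BSA, NP40, catalase; incubation: 50 min reaction at room temperature; technique: FRET, CFP and YFP emission; controls: no-enzyme low control and enzyme-plus-DMSO high control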
Arrestin-AP2 inh: inhibitors of human beta-arrestin and AP2 interaction; 0.31% of 340,000 active; FITC-arrestin peptide / GST-AP2 beads, flow cytometry; AP2 beta2 appendage carries R879A mutation; inhibition, % at 10 µM;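 active = inhibition above a set limit, near 3 SD of compounds lacking own fluorescence, cut at about 54% in these data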;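 also: plate controls were DMSO wells for no effect and 5 µM unlabelled arrestin peptide for full effect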
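system = GST-tagged AP2 beta2-adaptin appendage (R879A) on 4 µm glutathione beads | reagent = FITC-labelled arrestin peptide probe, 50 nM final | schedule = compound with beads 12 min RT, then probe 1 h RT | signal = HyperCyt-sampled flow cytometry, FL1 channel, ex 488/em 535 nm | read-out = percent response from loss of bead-bound FITC fluorescence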
Arr AP2 CP1: human beta-arrestin and AP2 interaction inhibition, cherry pick; shares compounds with Arrestin-AP2 inh; GST-AP2 beads, FITC arrestin peptide binding, flow cytometry; GST-fused beta2-adaptin appendage, R879A mutant; inhibition, % at 10 µM; 2% of 1,300 active;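 active = inhibition above a set limit, roughly 3 SD of non-fluorescent compound noise, cut at about 38% in these data; inactive = inhibition at or below that limit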;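 also: loss of bead fluorescence from 50 nM FITC arrestin peptide bound to appendage; 0% = negative control wells and 100% = excess unlabelled arrestin peptide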
GST GSH counter: GST-GSH bead binding interference, counter-screen; shares compounds with Arrestin-AP2 inh; GST-fluorescein binding to GSH beads, fluorescence; 2% of 1,300 active; inhibition, % at 10 µM;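 active = inhibition above 50%, about 3 SD of the inhibition seen with non-fluorescent compounds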;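 also: fluorescein maleimide labelled GST captured on 4 micron glutathione beads; higher means more loss of bead fluorescence from quenching or blocked binding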
* hit, by the source's call.

CNc1cc(C)c(C#N)c2nc3ccccc3n12 was read as FAS-TE inh 2, NR3A LBD binder -1, H9c2 protect -1, hiPSC survival -1, SENP1 FRET inh -48 and Arrestin-AP2 inh -8.
For CC(C)CCn1cnc2c(sc3nc4c(cc32)CSC(C)(C)C4)c1=O the results were FAS-TE inh -1, NR3A LBD binder 1, H9c2 protect -6, hiPSC survival -2, SENP1 FRET inh 2, Arrestin-AP2 inh 104*, Arr AP2 CP1 -5 and GST GSH counter 8.
Screening COc1ccc(Nc2nc3ccccc3n3cnnc23)cc1Cl returned FAS-TE inh -2, NR3A LBD binder 6, H9c2 protect 18, hiPSC survival 0, SENP1 FRET inh -3 and Arrestin-AP2 inh 1.
COc1ccc(CN(C)C(=O)[C@H]2O[C@@H](n3ccc(N)nc3=O)[C@H](O)[C@@H]2O)cc1OC was read as FAS-TE inh -6, H9c2 protect 2, hiPSC survival -1 and SENP1 FRET inh 0.
Screening CCn1nc(NS(=O)(=O)c2cccc3nonc23)c2cc3ccc(C)cc3nc21 returned FAS-TE inh 1, NR3A LBD binder -8, H9c2 protect -3, hiPSC survival 0, SENP1 FRET inh -4, Arrestin-AP2 inh 68*, Arr AP2 CP1 -2 and GST GSH counter 8.
CCOc1ccccc1CN1CCN(Cc2cn(C)nc2-c2ccccc2)CC1CCO (centres undefined) was read as FAS-TE inh -3, NR3A LBD binder 0, H9c2 protect 3, hiPSC survival 0, SENP1 FRET inh 1, Arrestin-AP2 inh 54*, Arr AP2 CP1 7 and GST GSH counter 5.
`O=c1[nH]c2cc(NCCO)c([N+](=O)[O-])cc2[nH]1` gave FAS-TE inh 8, NR3A LBD binder -1, H9c2 protect 18, hiPSC survival -2, SENP1 FRET inh -2, Arrestin-AP2 inh 70*, Arr AP2 CP1 1 and GST GSH counter 2.
For CCSc1nnc(-c2sc3nnc(-c4ccccc4)c(-c4ccccc4)c3c2N)o1 the results were FAS-TE inh -192, NR3A LBD binder 0, H9c2 protect 3, hiPSC survival 1, SENP1 FRET inh -20, Arrestin-AP2 inh 73*, Arr AP2 CP1 19 and GST GSH counter 13.
`COc1ccc(OC)c(C(=O)c2ccccc2)c1` gave FAS-TE inh -1, H9c2 protect 2, hiPSC survival 1, SENP1 FRET inh 1 and Arrestin-AP2 inh -9.
`CC(C)c1ccc(OCc2ccc(C(=O)N3CCN(c4ccccn4)CC3)cc2)cc1` gave FAS-TE inh 17, NR3A LBD binder 3, H9c2 protect -18, hiPSC survival -3, SENP1 FRET inh 1, Arrestin-AP2 inh 56*, Arr AP2 CP1 11 and GST GSH counter -7.
Screening CCOC(=O)C1=C(COC(=O)CCC(=O)c2ccc(C)cc2)NC(=O)NC1C (centres undefined) returned FAS-TE inh -5, NR3A LBD binder 0, H9c2 protect -7, hiPSC survival 4, SENP1 FRET inh -1, Arrestin-AP2 inh -1, Arr AP2 CP1 -4 and GST GSH counter -13.
Screening Cc1ccc2nc(SCC(=O)Nc3ccc(C)c(Cl)c3)nc(=O)n2c1 returned FAS-TE inh 0, NR3A LBD binder 0, H9c2 protect -4, hiPSC survival 0, SENP1 FRET inh 1 and Arrestin-AP2 inh -8.
For CCc1nc2ccc(C(=O)NCc3cccs3)cn2c1N(CC)Cc1cccc(Br)c1 the results were FAS-TE inh 6, H9c2 protect -8, hiPSC survival -3 and SENP1 FRET inh -3.
`Cc1ccc(NC(=O)c2oc3ccc(S(=O)(=O)N4CCOCC4)cc3c2C)cc1C` gave FAS-TE inh -3, NR3A LBD binder -6, H9c2 protect -10, hiPSC survival 4, SENP1 FRET inh 1 and Arrestin-AP2 inh 12.
For COc1ccc(OC)c(NC(=O)C2(C)CCN2C(=O)CCC2CCCC2)c1 (centres undefined) the results were FAS-TE inh 3, H9c2 protect -1, hiPSC survival 0 and SENP1 FRET inh -1.
Screening COc1ccc(OC)c(NC(=O)C2(C)CCN2Cc2ccsc2)c1 (centres undefined) returned FAS-TE inh 14, H9c2 protect -3, hiPSC survival -1 and SENP1 FRET inh 1.
For CCOc1ccc(OCCC(=O)Nc2ccc3c(c2)OCO3)cc1 the results were FAS-TE inh 4, NR3A LBD binder 2, H9c2 protect -6, hiPSC survival 1, SENP1 FRET inh -1, Arrestin-AP2 inh 3, Arr AP2 CP1 -1 and GST GSH counter -3.
For Cc1nc2c(C)cccn2c(=O)c1NC(=O)c1cccs1 the results were FAS-TE inh 0, NR3A LBD binder 0, H9c2 protect 1, hiPSC survival 0, SENP1 FRET inh 2, Arrestin-AP2 inh 66*, Arr AP2 CP1 6 and GST GSH counter 5.
For CCOc1ccc(NC(=O)c2cccc(S(=O)(=O)NCc3cccnc3)c2)cc1 the results were FAS-TE inh -8, H9c2 protect 9, hiPSC survival 2 and SENP1 FRET inh 3.
Screening C[C@H]1CN([C@@H](C)CO)C(=O)CCCn2cc(nn2)CO[C@@H]1CN(C)C(=O)NC1CCCCC1 returned FAS-TE inh -12, H9c2 protect 4, hiPSC survival -1 and SENP1 FRET inh -1.
O=C(O)C(c1ccccc1)C1CCCCC1O (centres undefined) was read as FAS-TE inh -6, NR3A LBD binder -1, H9c2 protect 1, hiPSC survival -1, SENP1 FRET inh 1 and Arrestin-AP2 inh -11.
`CN(Cc1nccs1)C(=O)C1CCC(=O)N(CCCc2ccccc2)C1` (centres undefined) gave FAS-TE inh -8, NR3A LBD binder 0, H9c2 protect -5, hiPSC survival 1, SENP1 FRET inh 0, Arrestin-AP2 inh 57*, Arr AP2 CP1 -3 and GST GSH counter -2.
`CCc1ccc(C(CNC(=O)c2ccc3c(=O)n(-c4ccccc4F)c(=S)[nH]c3c2)N(C)C)cc1` (centres undefined) gave FAS-TE inh -15, NR3A LBD binder -5, H9c2 protect 9, hiPSC survival -1, SENP1 FRET inh -6, Arrestin-AP2 inh 58*, Arr AP2 CP1 -15 and GST GSH counter 0.
`Cc1sc2ccccc2c1CNC[C@H]1O[C@@H](n2cnc(C(N)=O)n2)[C@H](O)[C@@H]1O` gave FAS-TE inh -11, NR3A LBD binder 0, H9c2 protect 4, hiPSC survival 0, SENP1 FRET inh -3 and Arrestin-AP2 inh 3.

Compound activity: PubChem BioAssay, several laboratories
